Assay results taken from ChEMBL document CHEMBL1156610, “Synthesis, biological evaluation, and molecular modeling studies of methylene imidazole substituted biaryls as inhibitors of human 17alpha-hydroxylase-17,20-lyase (CYP17)--part II: Core rigidification and influence of substituents at the methylene bridge” (Bioorg Med Chem, 2008).

Key:
[1] = molecular target: T1, Steroid 17-alpha-hydroxylase/17,20 lyase (Homo sapiens, UniProt P05093); assay: Inhibition of human CYP17 expressed in Escherichia coli coexpressed with cytochrome P450 reductase
T1 sequence (P05093 whole entry): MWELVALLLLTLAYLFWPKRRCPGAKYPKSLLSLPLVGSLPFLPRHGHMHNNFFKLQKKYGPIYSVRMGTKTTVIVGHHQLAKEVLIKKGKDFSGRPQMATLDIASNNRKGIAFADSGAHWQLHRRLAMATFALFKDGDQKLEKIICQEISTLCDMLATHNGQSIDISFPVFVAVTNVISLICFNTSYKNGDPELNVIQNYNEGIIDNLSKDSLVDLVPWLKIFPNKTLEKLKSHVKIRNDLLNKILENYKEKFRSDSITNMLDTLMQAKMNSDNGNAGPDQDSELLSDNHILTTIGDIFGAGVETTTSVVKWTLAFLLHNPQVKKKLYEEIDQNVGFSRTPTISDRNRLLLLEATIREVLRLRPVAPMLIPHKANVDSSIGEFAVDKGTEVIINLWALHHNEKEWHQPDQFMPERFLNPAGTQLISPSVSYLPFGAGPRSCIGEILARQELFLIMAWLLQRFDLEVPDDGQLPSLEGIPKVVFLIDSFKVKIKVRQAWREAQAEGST
In short: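 Enzyme source: 50,000g sediment from homogenized E. coli coexpressing human CYP17 and cytochrome P450 reductase. Substrate progesterone (25 µM as printed), NADPH cofactor.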

CYP3A4 = CYP3A4 (Homo sapiens, UniProt P08684); assay: Inhibition of hepatic CYP3A4 expressed in insect microsomes at 1 uM; format: ADME, Microsome
In short: (§1)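 Recombinant human enzymes from baculovirus-infected insect cell microsomes, run per supplier protocol. Test concentration 1 µM; values are means of at least three independent tests, standard deviations under 5%.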

CYP1A2 = molecular target: T2, CYP1A2 (Homo sapiens, UniProt P05177); assay: Inhibition of hepatic CYP1A2 expressed in insect microsomes at 1 uM; format: ADME, Microsome; in short: as §1
T2 sequence (P05177 whole entry): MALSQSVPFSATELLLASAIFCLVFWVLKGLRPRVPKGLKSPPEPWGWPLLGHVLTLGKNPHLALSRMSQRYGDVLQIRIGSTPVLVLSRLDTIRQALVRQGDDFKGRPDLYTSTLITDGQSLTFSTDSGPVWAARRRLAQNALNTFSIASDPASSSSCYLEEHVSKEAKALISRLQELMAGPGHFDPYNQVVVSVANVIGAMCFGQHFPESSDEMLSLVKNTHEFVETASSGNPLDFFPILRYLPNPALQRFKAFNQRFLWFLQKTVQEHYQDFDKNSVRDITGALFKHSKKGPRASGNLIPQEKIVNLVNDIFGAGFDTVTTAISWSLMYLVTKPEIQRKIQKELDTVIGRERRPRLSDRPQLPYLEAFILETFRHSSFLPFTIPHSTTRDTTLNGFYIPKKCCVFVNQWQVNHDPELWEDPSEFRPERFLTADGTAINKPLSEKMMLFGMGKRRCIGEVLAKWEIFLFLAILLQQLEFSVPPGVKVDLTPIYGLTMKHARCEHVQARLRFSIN

CYP2B6 = molecular target: T3, CYP2B6 (Homo sapiens, UniProt P20813); assay: Inhibition of hepatic CYP2B6 expressed in insect microsomes at 1 uM; format: ADME, Microsome; in short: as §1
T3 sequence (P20813 whole entry): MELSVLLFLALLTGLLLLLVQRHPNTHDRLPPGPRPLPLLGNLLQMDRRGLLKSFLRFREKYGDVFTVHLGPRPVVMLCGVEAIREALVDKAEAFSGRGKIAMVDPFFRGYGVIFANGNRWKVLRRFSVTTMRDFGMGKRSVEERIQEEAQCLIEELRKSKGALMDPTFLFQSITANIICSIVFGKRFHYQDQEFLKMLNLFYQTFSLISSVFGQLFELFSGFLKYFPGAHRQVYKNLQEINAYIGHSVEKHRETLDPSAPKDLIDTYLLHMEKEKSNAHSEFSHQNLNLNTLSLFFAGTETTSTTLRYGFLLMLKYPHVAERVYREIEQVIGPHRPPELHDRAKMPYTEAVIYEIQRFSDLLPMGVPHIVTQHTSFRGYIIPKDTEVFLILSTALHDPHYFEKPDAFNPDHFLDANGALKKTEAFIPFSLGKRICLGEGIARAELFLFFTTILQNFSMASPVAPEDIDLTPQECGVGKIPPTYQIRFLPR

CYP2D6 = CYP2D6 (Homo sapiens, UniProt P10635); assay: Inhibition of hepatic CYP2D6 expressed in insect microsomes at 1 uM; format: ADME, Microsome; in short: as §1
CYP2D6, sequence (P10635 whole entry): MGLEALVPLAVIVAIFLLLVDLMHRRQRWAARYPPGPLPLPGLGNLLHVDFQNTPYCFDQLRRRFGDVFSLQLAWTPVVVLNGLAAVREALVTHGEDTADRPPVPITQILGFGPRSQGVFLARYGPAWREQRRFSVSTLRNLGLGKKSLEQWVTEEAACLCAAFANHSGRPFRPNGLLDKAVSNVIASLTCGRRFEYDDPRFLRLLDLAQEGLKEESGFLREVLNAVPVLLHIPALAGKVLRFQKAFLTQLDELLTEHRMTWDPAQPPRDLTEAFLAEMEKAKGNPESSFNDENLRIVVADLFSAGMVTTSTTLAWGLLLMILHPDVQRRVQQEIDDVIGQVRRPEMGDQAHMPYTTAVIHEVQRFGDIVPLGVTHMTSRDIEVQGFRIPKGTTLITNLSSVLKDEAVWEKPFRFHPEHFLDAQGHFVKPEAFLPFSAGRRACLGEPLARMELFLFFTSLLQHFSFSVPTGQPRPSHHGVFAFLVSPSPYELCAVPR

CYP3A4, sequence (P08684 whole entry): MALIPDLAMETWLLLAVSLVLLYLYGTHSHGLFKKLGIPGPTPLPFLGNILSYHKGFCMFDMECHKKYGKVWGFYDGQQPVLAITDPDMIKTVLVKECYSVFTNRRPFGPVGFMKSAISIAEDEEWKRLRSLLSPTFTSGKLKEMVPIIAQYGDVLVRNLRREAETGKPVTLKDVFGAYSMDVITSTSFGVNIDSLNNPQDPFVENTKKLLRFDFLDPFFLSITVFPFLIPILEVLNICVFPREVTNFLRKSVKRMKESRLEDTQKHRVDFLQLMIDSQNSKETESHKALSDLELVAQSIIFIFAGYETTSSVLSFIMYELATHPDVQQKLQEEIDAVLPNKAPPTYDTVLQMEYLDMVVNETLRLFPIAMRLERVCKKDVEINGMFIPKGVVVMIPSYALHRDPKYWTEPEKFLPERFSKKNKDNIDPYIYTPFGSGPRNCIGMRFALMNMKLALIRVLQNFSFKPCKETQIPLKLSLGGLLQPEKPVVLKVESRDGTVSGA

| Compound | IC50 [1] [nM] | further results |
| --- | --- | --- |
| CCC(c1ccc(-c2ccc(C#N)cc2)cc1)n1ccnc1 (stereo unspecified) | > 5000 | – |
| C=CC(c1ccc(-c2ccccc2)cc1)n1ccnc1 (stereo unspecified) | 1400 | – |
| CC(c1ccc(-c2ccc(F)cc2)cc1)n1ccnc1 (stereo unspecified) | 1100 | – |
| CCCC(c1ccc(-c2ccccc2)cc1)n1ccnc1 (stereo unspecified) | 580 | – |
| CC(c1ccc2c(c1)[nH]c1cc(F)ccc12)n1ccnc1 (stereo unspecified) | 118 | inhibition at 1 µM (CYP3A4): 75% |
| CCc1ccc(-c2ccc(C(CC)n3ccnc3)cc2)cc1 (stereo unspecified) | 2000 | – |
| CCC(c1ccc(-c2ccc(N(CC)CC)cc2)cc1)n1ccnc1 (stereo unspecified) | > 5000 | – |
| CC(C)C(c1ccc(-c2ccccc2)cc1)n1ccnc1 (stereo unspecified) | 310 | – |
| CC(c1ccc(-c2ccccc2)cc1)n1ccnc1 (stereo unspecified) | 910 | – |
| CCC(c1ccc(-c2ccccc2)cc1)n1ccnc1 (stereo unspecified) | 450 | – |
| CC(C)CC(c1ccc(-c2ccccc2)cc1)n1ccnc1 (stereo unspecified) | 2100 | – |
| CC(C)(C)C(c1ccc(-c2ccccc2)cc1)n1ccnc1 (stereo unspecified) | 460 | – |
| CCCCC(c1ccc(-c2ccccc2)cc1)n1ccnc1 (stereo unspecified) | 300 | – |
| c1ccc(-c2ccc(C(c3ccc(-c4ccccc4)cc3)n3ccnc3)cc2)cc1 | 2300 | – |
| CCC(c1ccc(-c2ccc(SC)cc2)cc1)n1ccnc1 (stereo unspecified) | 3100 | – |
| CCC(c1ccc(-c2ccc(C)cc2)cc1)n1ccnc1 (stereo unspecified) | > 5000 | – |
| CC(c1ccc2c(c1)[nH]c1ccccc12)n1ccnc1 (stereo unspecified) | 282 | inhibition at 1 µM (CYP3A4): 88%; inhibition at 1 µM (CYP1A2): 99% |
| Fc1ccc(-c2ccc(C(CCCl)n3ccnc3)cc2)cc1 (stereo unspecified) | 756 | inhibition at 1 µM (CYP2B6): 34%; inhibition at 1 µM (CYP3A4): 86%; inhibition at 1 µM (CYP1A2): 96%; inhibition at 1 µM (CYP2D6): 32% |
| C=CC(c1ccc(-c2ccc(F)cc2)cc1)n1ccnc1 (stereo unspecified) | > 5000 | – |
